High-throughput results: PubChem BioAssay, SRMLSC
H69AR inhibit: blocks growth of human H69AR lung tumor cells; H69AR lung tumor viability, ATP luminescence, 72 h; active compounds read low; viability, % at 10 µM; actives 6% (n = 85,000); AID 598;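 active = viability at or below 40%; inactive = viability above 40%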;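 note: multidrug resistant small cell line overexpressing MRP-1 efflux transporter; 100% = mean luminescence of untreated control wells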
PTEN del growth: suppresses growth of cells with PTEN deletion. actives 1.2% (n = 140,000). AID 827. HCT116 PTEN-null viability, CellTiter-Glo, 60 h; active compounds read low. viability, % at 10 µM;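 active = viability at or below a set limit, 4 SD under the median of all tested compounds, cut at about 3.7% in these data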;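 note: PTEN knockout HCT116 line with beta catenin targeted HCT116 as companion control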
HUVEC prolif 384: inhibitors of human endothelial cell proliferation; HUVEC proliferation, CellTiter-Glo luminescence, 72 h; active compounds read low; viability, % at 10 µM (by protocol); actives 1.1% (n = 86,000); AID 648;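 active = viability at or below 30%; inactive = viability above 30%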;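 note: 100% = median luminescence of DMSO-only cell control wells on each plate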
Lung fibro prol: blocks proliferation of human lung fibroblasts; AID 719; viability, % at 10 µM; LL 47 human lung fibroblast viability, ATP luminescence; active compounds read low; actives 1.1% (n = 85,000);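 active = viability at or below 50% in the single dose screen; inactive = viability above 50%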;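 note: compound exposure lasted 72 h before the ATP readout; 100% = median luminescence of untreated cell-only wells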
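Assay system: human lung fibroblast line LL 47, low passage. Input: 1,150 fibroblasts seeded per well. Times: overnight cell rest, 72 h compound treatment at 37 °C. Evaluation: % viability of median cell-only signal. Technique: luminescent ATP detection, CellTiter-Glo. Control set: cell-only wells, no compound.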
bCat KO growth: beta-catenin-lacking colon tumor cell growth suppression | actives 1.5% (n = 140,000) | AID 818 | HCT116 beta-catenin knockout viability, CellTiter-Glo, 60 h; active compounds read low | viability, % at 10 µM;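 active = viability at or under a set limit, the compound median less 4 SD, cut at about 6% in these data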;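 note: 0% = Hyamine 1622 control at 20 µM and 100% = untreated cell control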
Starred values were filed as active, the others as inactive; . = no result shown. Shown is part of a subset that was picked to be rich in hits.

SMILES	H69AR inhibit	PTEN del growth	HUVEC prolif 384	Lung fibro prol	bCat KO growth
O=C(Nc1cccc(NC(=O)c2ccc(-c3ccc(Br)cc3)o2)c1)c1ccccc1	55	6	58	72	15
CCc1ccc2c(c1)/C(=N/OC)C(=O)N2	.	97	.	.	96
Cc1cc(N=Cc2c(O)n(-c3ccc4c(c3)OCO4)c(=O)c3ccccc23)ccn1	21*	80	87	73	83
Oc1c(C(c2cccs2)N2CCN(c3ccccc3)CC2)ccc2cccnc12 (configuration not stated)	.	5	.	.	3.0*
Cc1cc(NC(=O)CSc2nc3cc4c(cc3c(=O)n2CCc2ccccc2)OCO4)no1	10*	59	16*	68	44
Cc1ccc(NC(=O)Cn2c(=O)oc3cc(S(=O)(=O)N4CCC(C)CC4)ccc32)cc1C	17*	99	77	89	81
O=C(O)CC1CCC(=C(Cl)Cl)C1 (configuration not stated)	1.3*	6	81	86	7
Clc1ccc(CO/N=C2\CCCc3nonc32)c(Cl)c1	.	88	.	.	92
Cc1cc(-c2csc(N)n2)c(C)n1CCC(C)C	86	76	91	102	80
C=C1C(=O)[C@@]23[C@H](O)C[C@@H]4C(C)(C)CC[C@H](O)[C@@]4(C)[C@@H]2CC[C@@H]1[C@H]3O	.	1.3*	.	.	2.1*
CCOC(=O)c1cn(-c2nc(-c3ccc(Cl)c(Cl)c3)cs2)c2c(F)c(N3CCOCC3)c(F)cc2c1=O	.	1.2*	.	.	1.7*
COC(=O)c1ccc(CSc2nc3ccccc3c(=O)n2Cc2ccco2)o1	91	75	88	102	74
COc1ccccc1-c1c(C(F)(F)F)oc2cc(OCC(=O)Nc3ccccc3C(F)(F)F)ccc2c1=O	.	84	.	.	87
CCOc1ccc(CN(C(=O)c2oc3cc(C)ccc3c2C)C2CCS(=O)(=O)C2)cc1 (configuration not stated)	11*	16	50	86	16
COc1ccc(-c2nn3c(-c4ccccc4)nnc3s2)cc1	35*	80	73	91	91
CSc1nnc2c(n1)OC(C1CC=C(C)CC1)Nc1ccccc1-2 (configuration not stated)	93	.	88	.	.
CCOC(=O)c1c(C)c(C(=O)Nc2ccc3c(c2)OCO3)c(C)n1C	84	92	87	97	79
OCCNCc1cc(Br)ccc1OCc1ccc(Cl)cc1Cl	.	15	.	.	4.7*
Cn1ncc(Br)c1C(=O)OCC(=O)Nc1nc(-c2ccccc2)cs1	86	93	96	107	93
Cc1nn(-c2ccccc2)c(OC(=O)c2cccs2)c1S(=O)(=O)c1ccccc1	.	105	.	.	105
COc1ccc2nc(NCCO)[nH]c2c1	91	102	98	100	97
Cc1ccc(NC(=O)c2ccc(N/N=C/c3cccc(O)c3)c([N+](=O)[O-])c2)cc1	.	1.9*	.	.	2.9*
O=C(CN(Cc1cccs1)C(=O)CSc1nnc(COc2ccccc2)o1)NC1CCCCC1	40*	84	88	91	83
O=C(N1CCN(c2ccccc2)CC1)C1(c2cccs2)CCOCC1	.	78	.	.	81
O=C(Nc1ccc(-c2nc3ccccc3o2)cc1)c1ccc(N2C(=O)C3C4C=CC(C4)C3C2=O)cc1 (configuration not stated)	15*	80	32	74	79
SMILES	H69AR inhibit	PTEN del growth	HUVEC prolif 384	Lung fibro prol	bCat KO growth
Cc1c(-c2nc(N)nc(Nc3ccc(F)cc3)n2)oc2ccccc12	21*	86	59	81	85
O=C(NCC1CCCO1)C(c1cccs1)N(C(=O)c1ccc(CN2CCOCC2)o1)c1ccc(Cl)cc1 (configuration not stated)	.	91	.	.	92
Brc1ccccc1-c1nnc2sc(-c3ccc4c(c3)OCCO4)nn12	17*	34	72	87	34
Cc1ccc(-c2noc(CCC(=O)NCCCN3CCN(c4cccc(Cl)c4)CC3)n2)cc1	37*	5	23*	57	7
Cc1cccc(NC(=O)CSc2nnc([C@@H]3CCCN3C(=O)OC(C)(C)C)o2)c1C	1.4*	99	76	91	97
O=C(CCCc1nc2ccccc2s1)Nc1nccs1	89	87	67	95	89
Cc1cc(C(=O)CN2C(=O)NC(c3ccccc3)(c3ccccc3)C2=O)c(C)n1Cc1ccco1	94	68	97	101	65
CCOc1ccc(NC(=S)NN(C)C(=S)Nc2ccc(OCC)cc2)cc1	.	101	.	.	94
c1ccc(Nc2nc(N3CCCCC3)nc(N3CCNCC3)n2)cc1	.	1.4*	.	.	1.5*
Cc1ccc(SCC(=O)Nc2ccc(-c3nc4ccccc4[nH]3)cc2)cc1	.	102	.	.	95
Oc1ccc(C=Nc2ccccc2-c2nc3ccccc3[nH]2)cc1	.	88	.	.	83
N#Cc1ccc(Cl)cc1NC(=O)COC(=O)[C@H](CCC(N)=O)NC(=O)c1ccc(F)cc1	.	94	.	.	86
COc1cc2c(cc1NC(=S)Nc1cccc(C(F)(F)F)c1)oc1ccccc12	30*	39	45	99	71
CCN(CC)C(=O)CSc1nc2ccc(NC(=O)CSc3nccn3C)cc2s1	88	83	98	106	80
CCOC(=O)CSc1c(-c2ccc(Cl)cc2)[nH]c2ccccc12	.	71	.	.	83
N#C/C(=C/c1ccc(N2CCCCC2)o1)c1cccc(F)c1	41	76	85	82	65
COc1ccc(C(=O)Nc2nnc(-c3ccccc3)o2)cc1OC	33*	55	86	93	59
CC(C)(c1ccccc1)c1ccc(OCCCNCCO)cc1	0.9*	9	26*	66	1.8*
CC1CCN(c2nc3c(c(=O)[nH]c(=O)n3C)n2Cc2ccccc2Cl)CC1	67	79	79	88	67
Cc1ccc(-c2cc(-c3ccccc3Cl)[nH]n2)c(O)c1	1.9*	44	36	66	26
CCOC(=O)c1ccc(NC(=O)CSc2nnc(-c3cccs3)n2CC)cc1	91	110	75	92	97
C/C=C/C(=O)OCC(=O)Nc1nc2ccc(C)cc2s1	29*	85	94	101	94
COc1cccc(C(=O)Nc2cccc(-c3nnc(-c4ccccc4)o3)c2)c1	17*	.	55	.	.
CCC1(c2ccccc2)NC(=O)N(Cc2ccc(C(=O)OC)cc2)C1=O (configuration not stated)	.	84	.	.	84
CCOc1cccc(C(=O)Nc2cccc(-c3nnc(-c4ccc(C)cc4)o3)c2)c1	.	3.1*	17*	37*	1.7*
SMILES	H69AR inhibit	PTEN del growth	HUVEC prolif 384	Lung fibro prol	bCat KO growth
CSc1ccc(/C=N/NC(=O)CN2CCN(Cc3ccc(C)cc3)CC2)cc1	.	90	.	.	86
COc1ccc(CCN=C(N)NS(=O)(=O)c2ccc3ccccc3c2)cc1	.	68	.	.	76
COc1cc2nc(NCCN3CCOCC3)n3nc(-c4ccccc4)nc3c2cc1OC	66	.	83	106	.
CCOC(=O)CN1C2=NCCN2c2ccccc21	101	112	108	105	98
CCOC(=O)CSC1=C(C#N)C(c2ccc(Cl)cc2)CC(=O)N1 (configuration not stated)	86	90	96	93	97
CN1CCN(c2ccccc2NC(=O)c2cccc(OCc3ccccc3)c2)CC1	11*	35	8.2*	76	27
